Source: ChEMBL document CHEMBL3588826, “Chimeric derivatives of functionalized amino acids and α-aminoamides: compounds with anticonvulsant activity in seizure models and inhibitory actions on central, peripheral, and cardiac isoforms of voltage-gated sodium channels” (Bioorg Med Chem, 2015)
Calls of active or inactive are those of the source. The rule behind the calls is not given here.

What was measured:
Mus musculus [1] = assay: Anticonvulsant activity in ip dosed albino Carworth Farms No. 1 mouse measured at 0.25 hrs by maximal electroshock seizure test; type: functional; details: Carworth Farms No. 1, ip
In short: (§1)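 Screened under the NIH anticonvulsant program in male albino Carworth Farms No. 1 mice (ip) and male albino Sprague-Dawley rats (ip or oral). Protection tested by maximal electroshock or 6 Hz (32 mA) psychomotor stimulation.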

[2] = Behavioural toxicity in po dosed albino Sprague-Dawley rat measured at 0.25 - 4 hrs; type: organism-based; details: in vivo
In short: (§2)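 Male albino Sprague-Dawley rats were dosed ip or orally. […] Protective index = TD50/ED50, the ED50 taken from maximal electroshock by the same route.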

Rattus norvegicus [3] = species: Rattus norvegicus; assay: Frequency-dependent inhibition of voltage-gated sodium channel in rat embryonic cortical neurons assessed as current amplitude at 10 uM measured at holding potential of -80 mV by whole cell patch-clamp electrophysiology
In short: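 E19 rat cortical neurons cultured 7–10 days were recorded by whole-cell voltage clamp at room temperature. Compound was at 10 μM versus 0.1% DMSO. A pulse train was applied, and available current was taken as peak current at pulse N divided by peak at pulse 1.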

Mus musculus [4] = assay: Anticonvulsant activity in ip dosed albino Carworth Farms No. 1 mouse measured at 0.25-0.5 hrs by 6Hz (32 mA) psychomotor seizure test; type: functional; details: Carworth Farms No. 1, ip
In short: (§3)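 Screened under the NIH Anticonvulsant Screening Program in male rodents, with mice and rats dosed ip and rats also dosed po. Maximal electroshock (MES) and 6 Hz (32 mA) psychomotor seizure tests were run.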

Rattus norvegicus [5] = assay: Anticonvulsant activity in po dosed albino Sprague-Dawley rat measured at 0.25 - 4.0 hrs by maximal electroshock seizure test; type: functional; in short: as §3
[6] = Protective index, ratio of TD50 for neurotoxicity in ip dosed albino Carworth Farms No. 1 mouse to ED50 for anticonvulsant activity in ip dosed MES albino Carworth Farms No. 1 mouse model; type: toxicity, organism-based; details: in vivo, read-out: Ratio TD50/ED50
In short: (§4)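 Male albino Carworth Farms No. 1 mice were dosed ip. Protective index = TD50/ED50, the ED50 taken from the ip maximal electroshock test.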

[7] = Behavioural toxicity in ip dosed albino Sprague-Dawley rat measured at 0.5 hrs; type: organism-based; details: in vivo
[8] = Protective index, ratio of TD50 for behavioural toxicity in po dosed albino Sprague-Dawley rat to ED50 for anticonvulsant activity in po dosed MES albino Sprague-Dawley rat model; type: organism-based; details: in vivo, read-out: Ratio TD50/ED50
In short: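 Male albino Sprague-Dawley rats were dosed ip or orally. Protective index = TD50/ED50, the ED50 taken from maximal electroshock by the same route.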

Rattus norvegicus [9] = assay: Anticonvulsant activity in po dosed albino Sprague-Dawley rat measured at 1 hr by maximal electroshock seizure test; type: functional; in short: as §1
Mus musculus [10] = assay: Anticonvulsant activity in ip dosed albino Carworth Farms No. 1 mouse measured at 0.5 hrs by maximal electroshock seizure test; type: functional; details: Carworth Farms No. 1, ip; in short: as §1
Mus musculus [11] = assay: Anticonvulsant activity in ip dosed albino Carworth Farms No. 1 mouse measured at 0.25 hrs by 6Hz (32 mA) psychomotor seizure test; type: functional; details: Carworth Farms No. 1, ip; in short: as §1
[12] = Protective index, ratio of TD50 for behavioural toxicity in ip dosed albino Sprague-Dawley rat to ED50 for anticonvulsant activity in ip dosed MES albino Sprague-Dawley rat model; type: organism-based; details: in vivo, read-out: Ratio TD50/ED50; in short: as §2
[13] = Neurotoxicity in ip dosed albino Carworth Farms No. 1 mouse measured at 0.25 hrs by rotarod test; type: toxicity, organism-based; details: in vivo
[14] = Behavioural toxicity in po dosed albino Sprague-Dawley rat measured at 0.5 hrs; type: organism-based; details: in vivo; in short: as §2
Rattus norvegicus [15] = species: Rattus norvegicus; assay: Inhibition of voltage-gated sodium channel in rat embryonic cortical neurons assessed as transition of channels to slow-inactivated state at 10 uM measured at -50 mV by whole cell patch-clamp electrophysiology
In short: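 E19 rat cortical neurons cultured 7–10 days were recorded by whole-cell voltage clamp at room temperature, with electrodes of 1–2 MΩ. Compound was at 10 μM versus 0.1% DMSO control. Slow inactivation at −50 mV was calculated as 1 minus normalized peak INa, from 5–8 cells per condition.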

Rattus norvegicus [16] = assay: Anticonvulsant activity in ip dosed albino Sprague-Dawley rat measured at 0.5 hrs by maximal electroshock seizure test; type: functional; in short: as §3
[17] = Behavioural toxicity in po dosed albino Sprague-Dawley rat; details: in vivo
Rattus norvegicus [18] = assay: Anticonvulsant activity in ip dosed albino Sprague-Dawley rat by maximal electroshock seizure test; type: functional; in short: as §3
Rattus norvegicus [19] = assay: Anticonvulsant activity in po dosed albino Sprague-Dawley rat by maximal electroshock seizure test; type: functional; in short: as §3
Rattus norvegicus [20] = assay: Anticonvulsant activity in po dosed albino Sprague-Dawley rat measured at 0.5 hrs by maximal electroshock seizure test; type: functional; in short: as §1
Rattus norvegicus [21] = assay: Anticonvulsant activity in ip dosed albino Sprague-Dawley rat measured at 0.25 hrs by maximal electroshock seizure test; type: functional; in short: as §1
Mus musculus [22] = assay: Anticonvulsant activity in ip dosed albino Carworth Farms No. 1 mouse measured at 0.5 hrs by 6Hz (32 mA) psychomotor seizure test; type: functional; details: Carworth Farms No. 1, ip; in short: as §1
[23] = Behavioural toxicity in ip dosed albino Sprague-Dawley rat measured at 0.25 hrs; type: organism-based; details: in vivo; in short: as §2
Mus musculus [24] = assay: Anticonvulsant activity in ip dosed albino Carworth Farms No. 1 mouse by maximal electroshock seizure test; type: functional; details: Carworth Farms No. 1, ip; in short: as §3
Mus musculus [25] = assay: Anticonvulsant activity in ip dosed albino Carworth Farms No. 1 mouse measured at 0.5 - 2.0 hrs by maximal electroshock seizure test; type: functional; details: Carworth Farms No. 1, ip; in short: as §1
[26] = (§5) Neurotoxicity in ip dosed albino Carworth Farms No. 1 mouse measured at 0.5 hrs by rotarod test; type: toxicity, organism-based; details: Carworth Farms No. 1, mouse, in vivo; in short: as §4
Rattus norvegicus [27] = species: Rattus norvegicus; assay: Effect on steady state activation of voltage-gated sodium channel in rat embryonic cortical neurons at 10 uM by whole cell patch-clamp electrophysiology
In short: (§6)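 Rat embryonic day 19 cortical neurons, cultured 7–10 days, were whole-cell voltage-clamped at room temperature with 1–2 MΩ electrodes, with compound at 10 μM and 0.1% DMSO as control. Fast inactivation: 500 ms prepulses, then a test pulse. Activation: conductance G = I/(Vm − Vrev). V1/2 and k came from Boltzmann fits to individual cells, averaged (mean ± SEM), 5–7 cells per condition.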

Rattus norvegicus [28] = species: Rattus norvegicus; assay: Effect on steady state fast-inactivation of voltage-gated sodium channel in rat embryonic cortical neurons at 10 uM by whole cell patch-clamp electrophysiology; in short: as §6
Rattus norvegicus [29] = species: Rattus norvegicus; assay: Inhibition of voltage-gated sodium channel in rat embryonic cortical neurons assessed as decrease in fraction of current available at 10 uM measured at -50 mV by whole cell patch-clamp electrophysiology
In short: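 Embryonic cortical neurons were treated with 10 μM compound or 0.1% DMSO, whole-cell voltage clamp at room temperature. Slow inactivation was assessed at −50 mV, with the fraction inactivated taken as 1 minus the normalized INa. Student's t-test; 5–8 cells per condition.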

Rattus norvegicus [30] = assay: Anticonvulsant activity in po dosed albino Sprague-Dawley rat measured at 0.25 - 1 hr by maximal electroshock seizure test; type: functional; in short: as §1
Rattus norvegicus [31] = species: Rattus norvegicus; assay: Inhibition of voltage-gated sodium channel in rat embryonic cortical neurons assessed as half-maximal voltage for steady state activation at 10 uM by whole cell patch-clamp electrophysiology (reference value: -27.1 +/- 1.3 mV); in short: as §6
[32] = Behavioural toxicity in ip dosed albino Sprague-Dawley rat measured at 1 hr; type: organism-based; details: in vivo; in short: as §2
Mus musculus [33] = assay: as §5; type: toxicity, organism-based; details: mouse, in vivo, 0.5 h; in short: as §4
Rattus norvegicus [34] = assay: Anticonvulsant activity in po dosed albino Sprague-Dawley rat measured at 0.5 - 4 hrs by maximal electroshock seizure test; type: functional; in short: as §1
Mus musculus [35] = assay: Anticonvulsant activity in ip dosed albino Carworth Farms No. 1 mouse measured at 1 hr by maximal electroshock seizure test; type: functional; details: Carworth Farms No. 1, ip; in short: as §1
Rattus norvegicus [36] = assay: Anticonvulsant activity in po dosed albino Sprague-Dawley rat measured at 5 hrs by maximal electroshock seizure test; type: functional; in short: as §1

COC[C@@H](NC(C)=O)C(=O)NCc1ccc(Oc2cccc(F)c2)cc1
ED50 (Mus musculus [1]): 5.5 mg/kg | TD50 [2]: > 10 mg/kg | inhibition (Rattus norvegicus [3]): inactive | ED50 (Mus musculus [4]): 10 mg/kg | ED50 (Rattus norvegicus [5]): < 10 mg/kg | selectivity ratio [6]: 4.2

CCCC(CCC)C(=O)O [VALPROIC ACID]
ED50 (Mus musculus [1]): 270 mg/kg

COC[C@@H](NC(C)=O)C(=O)NCc1ccc(Oc2cccc(Cl)c2)cc1
TD50 at 0.5 h [7]: 49 mg/kg | selectivity ratio [8]: 18 | ED50 (Rattus norvegicus [9]): 12 mg/kg | inhibition (Rattus norvegicus [3]): inactive | ED50 (Mus musculus [10]): 9.4 mg/kg | ED50 (Mus musculus [11]): 20 mg/kg | selectivity ratio [12]: 8.3 | selectivity ratio [6]: 5 | TD50 at 0.25 h [13]: 47 mg/kg | TD50 at 0.5 h [14]: 210 mg/kg | inhibition (Rattus norvegicus [15]): Active | ED50 (Rattus norvegicus [16]): 5.9 mg/kg

O=C1NC(=O)C(c2ccccc2)(c2ccccc2)N1 [PHENYTOIN]
TD50 [17]: > 1000 mg/kg | ED50 (Rattus norvegicus [18]): 2.4 mg/kg | ED50 (Rattus norvegicus [19]): 28 mg/kg

COC[C@@H](NC(C)=O)C(=O)NCc1ccc(Oc2cccc(C)c2)cc1
ED50 (Mus musculus [1]): 14 mg/kg | TD50 [2]: > 30 mg/kg | inhibition (Rattus norvegicus [3]): inactive | ED50 (Rattus norvegicus [20]): < 30 mg/kg | selectivity ratio [12]: 12 | selectivity ratio [6]: 4.6 | ED50 (Rattus norvegicus [21]): 12 mg/kg | TD50 at 0.25 h [13]: 65 mg/kg | ED50 (Mus musculus [22]): 100 mg/kg | TD50 at 0.25 h [23]: 140 mg/kg

C[C@H](NCc1ccc(OCc2cccc(F)c2)cc1)C(N)=O [SAFINAMIDE]
ED50 (Mus musculus [24]): 4.1 mg/kg | ED50 (Rattus norvegicus [19]): 12 mg/kg

COC[C@@H](NC(C)=O)C(=O)NCc1ccc(Oc2ccccc2)cc1
ED50 (Mus musculus [25]): < 30 mg/kg | inhibition (Rattus norvegicus [3]): inactive | TD50 at 0.5 h [26]: < 100 mg/kg | Activity (Rattus norvegicus [27]): inactive | Activity (Rattus norvegicus [28]): inactive | ED50 (Mus musculus [22]): < 30 mg/kg | inhibition (Rattus norvegicus [29]): Active

COC[C@@H](NC(C)=O)C(=O)NCc1ccc(Oc2cccc(OC)c2)cc1
ED50 (Mus musculus [1]): 13 mg/kg | TD50 [2]: > 30 mg/kg | inhibition (Rattus norvegicus [3]): inactive | ED50 (Rattus norvegicus [30]): 30 mg/kg | selectivity ratio [12]: 8 | selectivity ratio [6]: 6.5 | ED50 (Rattus norvegicus [21]): 15 mg/kg | TD50 at 0.25 h [13]: 85 mg/kg | ED50 (Mus musculus [22]): < 100 mg/kg | V1/2 (Rattus norvegicus [31]): -36.8 mV | TD50 at 1 h [32]: 120 mg/kg

COC[C@@H](NC(C)=O)C(=O)NCc1ccc(Oc2cccc(C(F)(F)F)c2)cc1
TD50 [2]: > 30 mg/kg | inhibition (Rattus norvegicus [3]): inactive | TD50 (Mus musculus [33]): > 100 mg/kg | ED50 (Mus musculus [10]): 10 mg/kg | ED50 (Rattus norvegicus [34]): < 30 mg/kg | ED50 (Mus musculus [22]): < 100 mg/kg | V1/2 (Rattus norvegicus [31]): -35.6 mV

COC[C@@H](NC(C)=O)C(=O)NCc1ccccc1 [LACOSAMIDE]
TD50 at 0.5 h [14]: > 500 mg/kg | ED50 (Mus musculus [22]): 10 mg/kg

CCC1(c2ccccc2)C(=O)NC(=O)NC1=O [PHENOBARBITAL]
ED50 (Mus musculus [35]): 22 mg/kg | ED50 (Rattus norvegicus [36]): 9.1 mg/kg
